The record followed here is ChEMBL document CHEMBL3351525, “Synthesis of tripeptides containing D-Trp substituted at the indole ring, assessment of opioid receptor binding and in vivo central antinociception” (J Med Chem, 2014).

Active and inactive are the calls of the source. Where a SMILES comes first, the peptide text is derived from it. [ ]: non-standard residue; d: D form. A value given as a limit tells only on which side of the number the result lay.

The target of series [1] is Mu-type opioid receptor (Homo sapiens, UniProt P35372). Nature of the series: Displacement of [3H]DAMGO from human mu opioid receptor expressed in HEK293 cells by scintillation counting. It is filed as cell-based.
Chain of Mu-type opioid receptor (P35372 whole entry): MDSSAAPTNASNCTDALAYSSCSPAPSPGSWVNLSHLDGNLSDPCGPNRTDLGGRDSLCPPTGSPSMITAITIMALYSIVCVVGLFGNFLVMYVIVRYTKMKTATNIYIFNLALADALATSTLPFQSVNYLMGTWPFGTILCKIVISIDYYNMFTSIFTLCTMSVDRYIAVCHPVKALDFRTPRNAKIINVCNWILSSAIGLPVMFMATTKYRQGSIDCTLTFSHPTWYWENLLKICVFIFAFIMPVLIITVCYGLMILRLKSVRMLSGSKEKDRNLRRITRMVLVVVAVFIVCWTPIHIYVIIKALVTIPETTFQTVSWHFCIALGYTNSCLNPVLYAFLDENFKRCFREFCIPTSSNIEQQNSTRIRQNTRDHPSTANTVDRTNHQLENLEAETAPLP
The subject of series [2] is Mus musculus. Nature of the series: Toxicity in icv dosed CD-1 mouse assessed as straub tail. It is filed as organism-based. Conditions: in vivo, icv_or_intrathecal.
The subject of series [3] is Mus musculus. Nature of the series: Antinociceptive activity in CD-1 mouse assessed as increase in tail-flick latency period at 20 mg/kg, ip at 30 mins by tail flick test. It is filed as functional. Conditions: for MPE: route intraperitoneal.
The subject of series [4] is Mus musculus. Nature of the series: Toxicity in icv dosed CD-1 mouse assessed as grooming. It is filed as organism-based. The conditions noted are these: in vivo, icv_or_intrathecal.
The subject of series [5] is Mus musculus. Nature of the series: Toxicity in icv dosed CD-1 mouse assessed as circling behavior. Format: organism-based. Conditions: in vivo, icv_or_intrathecal.
Series [6] deals with Mus musculus. Kind of series: Antinociceptive activity in CD-1 mouse assessed as increase in tail-flick latency period at 20 mg/kg, ip at 15 mins by tail flick test. It is filed as functional. Conditions: for MPE: route intraperitoneal.
The subject of series [7] is Mus musculus. Kind of series: Toxicity in icv dosed CD-1 mouse assessed as locomotor activity. The conditions noted are these: in vivo, icv_or_intrathecal. It is filed as organism-based.
Series [8] can be described thus: Stability in mouse serum assessed as drug degradation after 3 hrs incubation. It is filed as ADME. Conditions: read-out: Drug degradation. In short, it runs like this: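 Peptide incubated in mouse serum for 3 h; degradation assessed.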
Series [9] concerns Mus musculus. Nature of the series: Antinociceptive activity in CD-1 mouse assessed as increase in tail-flick latency period at 2.5 microg, icv at 10 mins by tail flick test. It is filed as functional.
The test system of series [10] is Mus musculus. Kind of series: Antinociceptive activity in icv dosed CD-1 mouse assessed as increase in tail-flick latency period at 10 mins by tail flick test. It is filed as functional, organism-based. In short, it runs like this: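 Hot-water (52 ± 0.5 °C) tail-immersion test after icv injection at 2.5, 5 or 10 μg/mouse, compared with vehicle. Withdrawal latency measured with a 10 s cutoff. Response expressed as % maximal possible effect (MPE%).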

Series [11] deals with Kappa-type opioid receptor (Homo sapiens, UniProt P41145). Nature of the series: Displacement of [3H]U69593 from human kappa opioid receptor expressed in HEK293 cells by scintillation counting. Format: cell-based.
Chain of Kappa-type opioid receptor (P41145 whole entry): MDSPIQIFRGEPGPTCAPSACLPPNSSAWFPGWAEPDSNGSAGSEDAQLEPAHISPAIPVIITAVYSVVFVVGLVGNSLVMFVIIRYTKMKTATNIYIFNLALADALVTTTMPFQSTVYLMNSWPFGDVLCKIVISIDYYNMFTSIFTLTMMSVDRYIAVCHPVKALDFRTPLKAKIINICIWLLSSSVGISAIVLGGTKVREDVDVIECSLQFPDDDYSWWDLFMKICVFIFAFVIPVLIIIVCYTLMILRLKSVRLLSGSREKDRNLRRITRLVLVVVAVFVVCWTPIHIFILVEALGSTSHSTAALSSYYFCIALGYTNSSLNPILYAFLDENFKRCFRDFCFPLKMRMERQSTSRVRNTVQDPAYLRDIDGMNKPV
Series [12] deals with Mus musculus. Nature of the series: Antinociceptive activity in CD-1 mouse assessed as increase in tail-flick latency period at 40 mg/kg, ip at 30 mins by tail flick test. Format: functional. Conditions: route intraperitoneal.
In series [13] the test system is Mus musculus. Kind of series: Antinociceptive activity in CD-1 mouse assessed as increase in tail-flick latency period at 5 microg, icv at 10 mins by tail flick test. Format: functional.
The test system of series [14] is Mus musculus. Nature of the series: Antinociceptive activity in CD-1 mouse assessed as increase in tail-flick latency period at 10 microg, icv at 10 mins by tail flick test. It is filed as functional.
The test system of series [15] is Mus musculus. Kind of series: Antinociceptive activity in ip dosed CD-1 mouse assessed as increase in tail-flick latency period at 30 mins by tail flick test. It is filed as functional, organism-based. A digest of the protocol:
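Tail immersed in 52 ± 0.5 °C water; withdrawal latency measured. Pre-treatment control latency recorded; mice not flicking within 5 s excluded. Vehicle or peptide given ip at 10, 20 or 40 mg/kg. Latency read at 5, 15, 30, 45 and 60 min post-dose, 10 s cutoff. Response expressed as % maximal possible effect (MPE%).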

The target in series [16] is Delta-type opioid receptor (Homo sapiens, UniProt P41143). Kind of series: Displacement of [3H]diprenorphine from human delta opioid receptor expressed in HEK293 cells by scintillation counting. It is filed as cell-based.
Chain of Delta-type opioid receptor (P41143 whole entry): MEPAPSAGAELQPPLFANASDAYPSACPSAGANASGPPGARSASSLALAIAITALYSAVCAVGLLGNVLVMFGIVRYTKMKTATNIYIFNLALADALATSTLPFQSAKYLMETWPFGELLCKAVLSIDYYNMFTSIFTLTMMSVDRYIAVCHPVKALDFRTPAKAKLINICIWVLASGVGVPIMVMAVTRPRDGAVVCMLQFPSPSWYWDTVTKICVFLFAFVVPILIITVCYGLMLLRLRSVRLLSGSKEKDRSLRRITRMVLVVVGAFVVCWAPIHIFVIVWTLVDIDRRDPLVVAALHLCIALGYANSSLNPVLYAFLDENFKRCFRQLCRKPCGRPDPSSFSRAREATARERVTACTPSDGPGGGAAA

Compound `CC(=O)N[C@H](Cc1c[nH]c2ccc(F)cc12)C(=O)N[C@@H](Cc1ccccc1)C(=O)NCC(N)=O` showed a Ki in series [1] above 100000 nM.
Same read-out and setting: next, `CC(=O)N[C@H](Cc1c[nH]c2c(C)cccc12)C(=O)N[C@@H](Cc1ccccc1)C(=O)NCC(N)=O`: above 100000 nM; `CC(=O)N[C@H](Cc1c[nH]c2cc(F)ccc12)C(=O)N[C@@H](Cc1ccccc1)C(=O)NCC(N)=O`: 5.7 nM.
For the compound `CC(=O)N[C@H](Cc1c[nH]c2ccccc12)C(=O)N[C@@H](Cc1ccccc1)C(=O)NCC(N)=O` (Ac-[dW]-Phe-Gly-NH2), the Activity result in series [2], in [4], in [5] and in series [7] was “Non-toxic” each time. In addition, the MPE in series [3] is listed as 37%; in [6], 19%.
In turn, `CC(=O)N[C@H](Cc1c[nH]c2cc(Cl)ccc12)C(=O)N[C@@H](Cc1ccccc1)C(=O)NCC(N)=O` showed a Ki in series [1] above 100000 nM.
Turning to `CC(=O)N[C@H](Cc1c[nH]c2ccc([N+](=O)[O-])cc12)C(=O)N[C@@H](Cc1ccccc1)C(=O)NCC(N)=O`, the metabolised at 3 h in series [8] was 7%. Moreover, the Activity in series [9] was 25%; in series [10], “Dose-dependent effect”; in series [2] it was “Non-toxic”; in series [13], 49%; in series [14], 47%; in series [4] it was “Non-toxic”. For the same compound, the results for the Activity result in series [15], in series [5] and in series [7] were “Dose-dependent effect”, “Non-toxic” and “Non-toxic”, respectively. Moreover, the Ki was above 100000 nM in series [11], 51.9 nM in series [1] and above 100000 nM in [16]. For the same compound, the MPE in [12] was determined as 48%.
As to `O=C1CNC(=O)[C@H](Cc2ccccc2)NC(=O)[C@@H](Cc2c[nH]c3ccccc23)NC(=O)CNC(=O)[C@H](Cc2ccc(O)cc2)N1`, in series [8], the metabolised at 3 h was below 10%. The Ki in series [11] was above 100000 nM; in series [1], 3.6 nM; in series [16], 24 nM. The Activity entry in [2], in series [4], in series [5] and in series [7] was “Non-toxic” throughout. The values for the MPE in [3] and in series [6] were 32% and 22%, respectively.
On to `CC(=O)N[C@H](Cc1c[nH]c2ccc(Br)cc12)C(=O)N[C@@H](Cc1ccccc1)C(=O)NCC(N)=O`, for which the Ki in series [11] is above 100000 nM; in series [1] it was 114 nM; in series [16] it was above 100000 nM.
Turning to `CC(=O)N[C@H](Cc1c[nH]c2ccc(C)cc12)C(=O)N[C@@H](Cc1ccccc1)C(=O)NCC(N)=O`, the Ki was above 100000 nM in series [11], 426 nM in [1] and above 100000 nM in [16].
As to `CC(=O)N[C@H](Cc1c[nH]c2ccc(Cl)cc12)C(=O)N[C@@H](Cc1ccccc1)C(=O)NCC(N)=O`, the Ki in series [1] is 20.8 nM.
For `CC(=O)N[C@H](Cc1c(C)[nH]c2ccccc12)C(=O)N[C@@H](Cc1ccccc1)C(=O)NCC(N)=O`, the Ki was above 100000 nM in [11], 314 nM in series [1] and above 100000 nM in series [16].
`CC(=O)N[C@H](Cc1c(C)[nH]c2ccc(Cl)cc12)C(=O)N[C@@H](Cc1ccccc1)C(=O)NCC(N)=O` showed a Ki in [1] above 100000 nM.
As for `CC(=O)N[C@H](Cc1c[nH]c2c(Br)cccc12)C(=O)N[C@@H](Cc1ccccc1)C(=O)NCC(N)=O`, the Ki in series [11] is above 100000 nM; in [1] it was 190 nM; in [16] it was above 100000 nM.
Regarding `CC(=O)N[C@H](Cc1c(C)[nH]c2c(Br)cccc12)C(=O)N[C@@H](Cc1ccccc1)C(=O)NCC(N)=O`, the figures for the Ki in [11], in [1] and in [16] were above 100000 nM, 4.03 nM and above 100000 nM, respectively. Besides, the Activity entry in series [2], in [4], in series [5] and in [7] was “Non-toxic” in each case. For the same compound, the MPE in series [3] is reported as 32%; in series [6] it was 33%.
Consider `CC(=O)N[C@H](Cc1c[nH]c2ccccc12)C(=O)N[C@@H](Cc1ccccc1)C(N)=O` (Ac-[dW]-Phe-NH2), for which the Activity entry in series [2], in [4], in series [5] and in series [7] was “Non-toxic” throughout. Also, the result in [3] and in series [6] was inactive.
